Data: BindingDB's records for doi:10.1021/acs.jmedchem.9b01421 (2019)

Target: Capsid protein (Hepatitis B virus, UniProt Q03732)
Test: Inhibition of capsid in HBV infected in human HepG.2.2.15 cells assessed as reduction of HBV DNA incubated for 5 days by quantitative PCR analysis
Procedure, shortened: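 HepG2.2.15 cells (HepG2-derived, stably carrying the HBV genome; kept in DMEM-F12 with 10% FBS, penicillin/streptomycin, 0.5 mg/mL G418) seeded at 3 × 10^4 cells/well and incubated overnight at 37 °C. Compounds were serially half-log diluted in DMSO and added in medium at 0.5% final DMSO. HBV DNA was extracted and quantified by qPCR.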

Sequence of Capsid protein (Q03732 whole entry): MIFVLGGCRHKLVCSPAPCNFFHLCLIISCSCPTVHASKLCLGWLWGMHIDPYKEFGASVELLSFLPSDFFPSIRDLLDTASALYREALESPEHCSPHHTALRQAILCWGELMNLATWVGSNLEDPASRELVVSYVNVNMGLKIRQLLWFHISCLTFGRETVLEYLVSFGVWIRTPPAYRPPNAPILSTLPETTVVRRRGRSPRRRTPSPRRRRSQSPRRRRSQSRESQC

Going from `COC(=O)C1=C(CN2CC(F)(F)C[C@H]2C(=O)O)NC(c2nccs2)=N[C@H]1c1ccc(F)cc1Cl` to `CCOC(=O)C1=C(CN2CC(F)(F)C[C@H]2C(=O)O)NC(c2nccs2)=N[C@H]1c1ccc(F)cc1Cl`, the EC50 rises from 3 nM to 10 nM (3.3-fold).

Going from `CCOC(=O)C1=C(CN2CCOC[C@H]2C(=O)O)NC(c2nccs2)=N[C@H]1c1ccc(F)c(F)c1F` to `CCOC(=O)C1=C(CN2CCOC[C@H]2C(=O)O)NC(c2nccs2)=N[C@H]1c1ccc(F)cc1F`, the EC50 rises from 5 nM to 14 nM (2.8-fold). The first is the more potent here.

Going from `COC(=O)C1=C(CN2CC(F)(F)C[C@H]2C(=O)O)NC(c2nccs2)=N[C@H]1c1ccc(F)c(F)c1` to `COC(=O)C1=C(CN2CCOC[C@H]2C(=O)O)NC(c2nccs2)=N[C@H]1c1ccc(Br)c(F)c1`, the EC50 falls from 22 nM to 10 nM (2.2-fold).

Going from `CCOC(=O)C1=C(CN2CCOC[C@H]2C(=O)O)NC(c2nccs2)=N[C@H]1c1ccc(Cl)c(F)c1` to `CCOC(=O)C1=C(CN2CCOC[C@H]2C(=O)O)NC(c2nccs2)=N[C@H]1c1ccc(C)c(F)c1`, the EC50 rises from 2 nM to 5 nM (2.5-fold).

`CCOC(=O)C1=C(CN2CCOC[C@H]2C(=O)O)NC(c2nccs2)=N[C@H]1c1cccc(F)c1` and `CCOC(=O)C1=C(CN2CCOC[C@H]2C(=O)O)NC(c2nccs2)=N[C@H]1c1ccc(F)cc1` are the same in EC50: 15 nM for the first, 15 nM for the second.

Compound `CCOC(=O)C1=C(CN2CCOC[C@H]2C(=O)O)NC(c2nccs2)=N[C@H]1c1cc(F)c(F)c(F)c1` has an EC50 of 18 nM.

Target: not listed separately
Test: Inhibition of capsid in HBV infected in human HepG.2.2.15 cells assessed as reduction of HBV DNA incubated for 5 days by quantitative PCR analysis

Compared with `CCOC(=O)C1=C(CN2CCOC[C@H]2C(=O)O)NC(c2nccs2)=N[C@H]1c1ccc(F)cc1Cl`, `CCOC(=O)C1=C(CN2CCOC[C@H]2C(=O)O)NC(c2nccs2)=N[C@H]1c1ccc(F)c(Cl)c1` is higher in EC50: 2 nM for the first, greater than 1000 nM for the second. The first is the more potent here.

Compared with `COC(=O)C1=C(CN2CCOC[C@H]2C(=O)O)NC(c2nccs2)=N[C@H]1c1ccc(Cl)c(F)c1`, `COC(=O)C1=C(CN2CCOC[C@H]2C(=O)O)NC(c2nccs2)=N[C@H]1c1ccc(F)c(F)c1` is 4.6-fold higher in EC50: 10 nM for the first, 46 nM for the second. The first is the more potent here.

Going from `CCOC(=O)C1=C(CN2CCOC[C@H]2C(=O)O)NC(c2nccs2)=N[C@H]1c1ccc(F)c(C#N)c1` to `CCOC(=O)C1=C(CN2CCOC[C@H]2C(=O)O)NC(c2nccs2)=N[C@H]1c1ccc(F)c(F)c1`, the EC50 falls from greater than 1000 nM to 11 nM.

Going from `CCOC(=O)C1=C(CN2CCOC[C@H]2C(=O)O)NC(c2nccs2)=N[C@H]1c1ccc(Br)c(F)c1` to `CCOC(=O)C1=C(CN2CCOC[C@H]2C(=O)O)NC(c2nccs2)=N[C@H]1c1ccc(F)c(Br)c1`, the EC50 rises from 3 nM to greater than 1000 nM. The first is the more potent here.

Compound `COC(=O)C1=C(CN2CCOC[C@H]2C(=O)O)NC(c2nccs2)=N[C@H]1c1ccc(C)c(F)c1` has an EC50 of 28 nM.
